Source: ChEMBL document CHEMBL3421610, “Antimalarial activity of 4-amidinoquinoline and 10-amidinobenzonaphthyridine derivatives” (J Med Chem, 2015)
In brackets after ≈: the same amount, converted by molar mass. Activity calls are given as the source filed them. No cut-off for these calls is given here.

Experiments:
Plasmodium falciparum [1] = assay: Antimalarial activity against chloroquine-resistant Plasmodium falciparum C235 assessed as growth inhibition after 18 hrs by [3H]-hypoxanthine uptake assay; type: functional, organism-based
In short: (§1)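 P. falciparum clones D6, W2 and TM91C235; modified semiautomated microdilution. Compounds in DMSO, diluted in RPMI 1640 with 10% human plasma, tested over (1.56-100) x 10^-9 M; final DMSO 0.25-0.5%. Inoculum 0.5% parasitemia, 1% hematocrit. 24 h incubation, then [3H]-hypoxanthine added, further 18 h. Harvested and read by scintillation counting; IC50 by nonlinear regression.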

Plasmodium falciparum [2] = assay: Antimalarial activity against chloroquine-sensitive Plasmodium falciparum D6 assessed as growth inhibition after 18 hrs by [3H]-hypoxanthine uptake assay; type: functional, organism-based; in short: as §1
[3] = Half life in mouse liver microsomes at 1 uM by LC/MS analysis; type: ADME
In short: (§2)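 Compound at 1 µM final, diluted from […], with 0.5 mg/mL pooled human or mouse liver microsomes, NADP, MgCl2 and 0.1 M PBS pH 7.4. Reaction started with 1 U/mL G6PD and shaken at 37 °C. Aliquots quenched in cold acetonitrile at 0, 10, 20, 30 and 60 min and quantified by LC/MS. Half-life from log plot of total ion chromatogram area remaining.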

[4] = Half life in human liver microsomes at 1 uM by LC/MS analysis; type: ADME; in short: as §2
hERG (KCNH2) = hERG (KCNH2) (Homo sapiens, UniProt Q12809); assay: Inhibition of human ERG expressed in CHL cells assessed as tail current at 10 uM after 7 mins by patch clamp assay relative to control; type: cell-based; settings: CHL cells expressing human ERG
HepG2 = assay: Cytotoxicity against human HepG2 cells after 48 hrs by MTT assay; type: cell-based; settings: HepG2, 48 h
In short: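 HepG2 cells in supplemented MEM, plated at 9570 cells/well in 384-well format and incubated overnight at 37 °C, 5% CO2. Twelve duplicate 1.6-fold dilutions, 57–10,000 ng/ml, incubated 48 h. MTT added for 1 h at room temperature in the dark, formazan dissolved in acidified isopropanol, absorbance read. IC50 by sigmoidal variable-slope nonlinear regression; tryptanthrin control.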

Plasmodium falciparum [5] = assay: Antimalarial activity against chloroquine-resistant Plasmodium falciparum W2 assessed as growth inhibition after 18 hrs by [3H]-hypoxanthine uptake assay; type: functional, organism-based; in short: as §1
Plasmodium berghei = assay: Antimalarial activity against erythrocytic stage of chloroquine resistant Plasmodium berghei ANKA infected in mouse assessed as cure rate at 160 mg/kg, po qd administered on day 3, 4 and 5 post infection measured 3 times per week for 30 days, starting from day 3 by Thompson test; type: functional, organism-based; set-up: dose 160 mg/kg
In short: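 Male mice of 16-20 g inoculated intraperitoneally with 5 x 10^6 erythrocytes infected with CQ-resistant P. berghei ANKA. Drug given orally as a suspension once daily on days 3, 4 and 5 post-infection, five mice per dose. Blood films from day 3, three times weekly for 30 days. Cure means parasite-negative on day 30 or surviving 30 days. Mice losing >20% body weight sacrificed.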

Sequence of hERG (KCNH2) (Q12809 whole entry): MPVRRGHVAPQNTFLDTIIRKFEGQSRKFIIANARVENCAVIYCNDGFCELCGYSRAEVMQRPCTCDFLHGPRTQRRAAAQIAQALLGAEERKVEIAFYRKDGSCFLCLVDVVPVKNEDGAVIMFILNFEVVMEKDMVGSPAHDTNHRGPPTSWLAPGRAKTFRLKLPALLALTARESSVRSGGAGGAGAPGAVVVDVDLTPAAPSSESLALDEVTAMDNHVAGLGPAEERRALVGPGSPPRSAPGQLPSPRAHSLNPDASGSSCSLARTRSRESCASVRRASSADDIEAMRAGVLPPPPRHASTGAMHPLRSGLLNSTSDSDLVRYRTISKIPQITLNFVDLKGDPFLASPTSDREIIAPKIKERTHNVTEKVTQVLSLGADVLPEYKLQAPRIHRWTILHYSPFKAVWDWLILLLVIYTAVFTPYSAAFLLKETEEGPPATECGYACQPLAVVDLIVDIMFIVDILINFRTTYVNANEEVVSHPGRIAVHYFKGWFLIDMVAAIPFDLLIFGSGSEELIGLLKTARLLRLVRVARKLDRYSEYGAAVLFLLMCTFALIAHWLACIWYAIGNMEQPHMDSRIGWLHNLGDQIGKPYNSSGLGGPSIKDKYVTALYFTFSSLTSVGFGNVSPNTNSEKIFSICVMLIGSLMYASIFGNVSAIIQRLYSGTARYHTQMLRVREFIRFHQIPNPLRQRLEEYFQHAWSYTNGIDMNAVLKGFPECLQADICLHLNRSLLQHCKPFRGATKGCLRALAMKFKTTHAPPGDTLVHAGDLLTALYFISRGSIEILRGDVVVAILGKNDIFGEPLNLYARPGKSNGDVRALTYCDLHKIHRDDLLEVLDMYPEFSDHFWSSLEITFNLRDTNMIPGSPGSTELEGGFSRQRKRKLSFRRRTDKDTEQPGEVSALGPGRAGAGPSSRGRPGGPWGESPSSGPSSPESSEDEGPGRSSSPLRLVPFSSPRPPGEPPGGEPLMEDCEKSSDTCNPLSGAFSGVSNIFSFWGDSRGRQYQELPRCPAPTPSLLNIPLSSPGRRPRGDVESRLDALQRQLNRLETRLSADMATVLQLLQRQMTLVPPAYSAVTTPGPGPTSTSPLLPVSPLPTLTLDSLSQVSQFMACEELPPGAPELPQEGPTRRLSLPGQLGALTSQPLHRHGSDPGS

| SMILES | IC50 (Plasmodium falciparum [1]) [nM] | IC50 (Plasmodium falciparum [2]) [nM] | half-life at 1 µM [3] [min] | half-life at 1 µM [4] [min] | inhibition at 7 min, 10 µM (hERG (KCNH2)) [%] | IC50 (HepG2) [µg/mL] | IC50 (Plasmodium falciparum [5]) [nM] | Activity (Plasmodium berghei) |
| --- | --- | --- | --- | --- | --- | --- | --- | --- |
| CCN(CC)CCC/N=C(\c1ccccc1)N(CCCN(CC)CC)c1ccnc2cc(Cl)ccc12 | 33.7 | 6.1 | > 60 | > 60 | 21.9 | 4.09 (≈ 8.05 µM) | 76.8 |  |
| O=C1c2ccccc2-n2c1nc1ccccc1c2=O [TRYPTANTHRIN] |  |  |  |  |  | 0.305 (≈ 1.23 µM) |  |  |
| COc1ccc2nc3cc(Cl)ccc3c(N(CCCN(C)C)/C(C)=N/CCCN(C)C)c2n1 | 51 | 11.7 | > 60 | > 60 | 18.3 | 1.7 (≈ 3.6 µM) | 80.8 |  |
| CCN(CC)CCCN/C(C)=N\c1ccnc2cc(Cl)ccc12 | 133 | 138 | > 60 | > 60 |  | > 10 | 226 |  |
| CCN(CC)CCCN/C(=N\c1ccnc2cc(Cl)ccc12)c1cccnc1 | 79.5 | 38.9 | > 60 | 36 | 101 | 7.87 (≈ 19.9 µM) | 203 |  |
| CCN(CC)CCC/N=C(/Nc1c2ccc(Cl)cc2nc2ccc(OC)nc12)c1ccccc1 | 2.8 | 1.7 | 26 | 16 |  | 3.7 (≈ 7.77 µM) | 5.6 |  |
| COc1ccc2nc3cc(Cl)ccc3c(N/C(=N/CCCN3CCCCC3)C(C)C)c2n1 | 1.94 | 1.1 | 8 | 9 | 69.6 | 2.01 (≈ 4.42 µM) | 3.96 |  |
| CCN(CC)CCC/N=C(/Nc1c2ccc(Cl)cc2nc2ccc(OC)nc12)C(C)C | 3.8 | 2 | 22 | 20 | 86.5 | 2.06 (≈ 4.67 µM) | 8.8 |  |
| CCN(CC)CCCC(C)Nc1ccnc2cc(Cl)ccc12 (centres undefined) [CHLOROQUINE] |  |  | > 60 | > 60 | 71 | 12 (≈ 37.6 µM) |  | Active |
| CC(C)/C(=N/c1ccnc2cc(Cl)ccc12)NC1CCN(Cc2ccccc2)CC1 | 30.9 | 15 | 30 | 25 | 51.8 | 5.15 (≈ 12.2 µM) | 58.7 |  |
| CCN(CC)CCCN(CCCN(CC)CC)/C(C)=N\c1ccnc2cc(Cl)ccc12 | 33.9 | 15 | > 60 | > 60 | 16.2 | 3 (≈ 6.73 µM) | 121 |  |
| C/C(=N/c1ccnc2cc(Cl)ccc12)NC1CCN(C)CC1 | 89 | 76 | > 60 | > 60 |  | > 30.3 | 275 |  |
| CCN(CC)CCCN(CCCN(CC)CC)/C(=N\c1c2ccc(Cl)cc2nc2ccc(OC)nc12)C(C)C | 3.2 | 1.1 | > 60 | > 60 | 32.5 | 0.668 (≈ 1.2 µM) | 6.1 |  |
| Clc1ccc2c(/N=C(\NCCCN3CCCCC3)c3ccccc3)ccnc2c1 | 5.7 | 5.2 | 18 | 12 | 93 | 5.12 (≈ 12.6 µM) | 15.7 |  |
| CCN(CC)CCCCCN/C(C)=N\c1ccnc2cc(Cl)ccc12 | 175 | 125 | > 60 | 56 |  | 12.5 (≈ 34.5 µM) | 455 |  |
| CCN(CC)CCC/N=C(\c1cccnc1)N(CCCN(CC)CC)c1ccnc2cc(Cl)ccc12 | 290 | 34.8 | > 60 | > 60 |  | 2.94 (≈ 5.78 µM) | 383 |  |
| OC(c1cc(C(F)(F)F)nc2c(C(F)(F)F)cccc12)C1CCCCN1 (centres undefined) [MEFLOQUINE] |  |  |  |  | 95 |  |  |  |
| CCN(CC)CCC/N=C(/N=c1\ccn(CCCN(CC)CC)c2cc(Cl)ccc12)c1cccnc1 | 2660 | 2500 | > 60 | > 60 |  | 14.1 (≈ 27.7 µM) | 3920 |  |
| CCCCN(CCCC)CCC(O)c1cc2c(Cl)cc(Cl)cc2c2cc(C(F)(F)F)ccc12 (centres undefined) [HALOFANTRINE] |  |  |  |  | 100 |  |  |  |
| CN(C)CCC/N=C(\c1ccccc1)N(CCCN(C)C)c1ccnc2cc(Cl)ccc12 | 45.4 | 7.1 | > 60 | > 60 | 16.4 | 5.77 (≈ 12.8 µM) | 121 |  |
| CCN(CC)CCC/N=C(/Nc1c2ccc(Cl)cc2nc2ccc(OC)nc12)c1cccnc1 | 8.2 | 7.2 | 29 | 32 | 63 | 8.6 (≈ 18 µM) | 20.6 |  |
| C/C(=N/c1ccnc2cc(Cl)ccc12)NCCCN1CCOCC1 | 578 | 327 | 22 | 25 |  | > 30.3 | 295 |  |
| C/C(=N/c1ccnc2cc(Cl)ccc12)NCCc1ccncc1 | 719 | 920 | 13 | 47 |  | 11.3 (≈ 34.7 µM) | 617 |  |
| CCN(CC)CCN/C(C)=N\c1ccnc2cc(Cl)ccc12 | 182 | 189 | 18 | 26 |  | 1.32 (≈ 4.15 µM) | 296 |  |
| Clc1ccc2c(N(CCCN3CCCCC3)/C(=N/CCCN3CCCCC3)c3ccccc3)ccnc2c1 | 6.95 | 1.9 | > 60 | 31 | 21.7 | 2.45 (≈ 4.6 µM) | 16 |  |
| COc1ccc2nc3cc(Cl)ccc3c(N/C(=N/CCCN(C)C)C(C)C)c2n1 | 4.3 | 2.2 | 46 | 33 | 72.1 | 3.56 (≈ 8.6 µM) | 9.7 |  |
| C/C(=N/c1ccnc2cc(Cl)ccc12)NCCC1CCN(c2ccncc2)CC1 | 64 | 36.4 | > 60 | > 60 |  | 6.73 (≈ 16.5 µM) | 193 |  |
